Data on ten compounds can be found in ChEMBL document CHEMBL1124123, “Graphics computer-aided receptor mapping as a predictive tool for drug design: development of potent, selective, and stereospecific ligands for the 5-HT1A receptor” (J Med Chem, 1988).

Assay [1] addresses T1, Serotonin 2 (5-HT2) receptor (Rattus norvegicus, UniProt P30994+P08909+P14842). As to the kind of experiment: Binding affinity towards 5-hydroxytryptamine 2 receptor in rat brain membrane using […] as a selective ligand. It counts as cell membranes. In outline:
(§1)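 5-HT2 sites in rat brain were labelled with [3H]ketanserin in a radioligand receptor binding assay.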

In assay [2] the target is T2, 5-hydroxytryptamine receptor 1B (Rattus norvegicus, UniProt P28564). As to the kind of experiment: Binding affinity against 5-HT1B receptor in rat brain membrane using [3H]-5-HT in the presence of 8-OH-DPAT.
T2 sequence (P28564 whole entry): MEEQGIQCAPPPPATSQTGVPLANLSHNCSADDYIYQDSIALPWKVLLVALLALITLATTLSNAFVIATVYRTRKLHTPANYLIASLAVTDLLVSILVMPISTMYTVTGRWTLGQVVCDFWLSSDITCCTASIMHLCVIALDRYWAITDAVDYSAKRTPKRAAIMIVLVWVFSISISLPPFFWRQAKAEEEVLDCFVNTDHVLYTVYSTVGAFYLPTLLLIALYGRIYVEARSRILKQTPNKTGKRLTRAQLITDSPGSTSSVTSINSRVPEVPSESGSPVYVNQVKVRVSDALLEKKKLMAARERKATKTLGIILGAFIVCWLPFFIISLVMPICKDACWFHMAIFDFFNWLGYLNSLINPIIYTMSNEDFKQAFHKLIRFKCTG
Assay [3] has as its target T3, Adrenergic receptor alpha-2 (Rattus norvegicus, UniProt P22086+P19328+P22909).
T3 sequence (P22086 whole entry): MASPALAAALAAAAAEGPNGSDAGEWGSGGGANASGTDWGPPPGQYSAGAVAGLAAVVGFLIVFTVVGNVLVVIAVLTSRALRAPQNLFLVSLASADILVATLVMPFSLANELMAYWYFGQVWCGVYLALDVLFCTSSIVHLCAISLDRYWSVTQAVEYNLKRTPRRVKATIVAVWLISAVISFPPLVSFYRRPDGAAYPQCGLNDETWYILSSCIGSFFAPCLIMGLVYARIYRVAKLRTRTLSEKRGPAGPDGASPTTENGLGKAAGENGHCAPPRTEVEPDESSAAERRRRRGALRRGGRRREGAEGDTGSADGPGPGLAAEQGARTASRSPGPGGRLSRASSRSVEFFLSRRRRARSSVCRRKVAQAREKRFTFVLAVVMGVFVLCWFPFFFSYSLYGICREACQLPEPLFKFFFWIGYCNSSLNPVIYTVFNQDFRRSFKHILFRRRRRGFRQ
T3 sequence (P19328 whole entry): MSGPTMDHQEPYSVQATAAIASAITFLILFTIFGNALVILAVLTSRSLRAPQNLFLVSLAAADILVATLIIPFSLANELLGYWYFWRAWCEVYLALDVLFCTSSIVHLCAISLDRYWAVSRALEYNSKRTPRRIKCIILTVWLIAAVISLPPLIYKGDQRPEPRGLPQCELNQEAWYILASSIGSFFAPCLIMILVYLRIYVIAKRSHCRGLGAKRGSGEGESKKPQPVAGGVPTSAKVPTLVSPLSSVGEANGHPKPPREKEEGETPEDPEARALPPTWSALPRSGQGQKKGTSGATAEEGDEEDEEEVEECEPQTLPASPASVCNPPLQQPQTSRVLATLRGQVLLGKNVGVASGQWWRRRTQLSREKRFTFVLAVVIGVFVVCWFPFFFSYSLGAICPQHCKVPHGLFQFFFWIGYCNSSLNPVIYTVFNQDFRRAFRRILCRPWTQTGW
T3 sequence (P22909 whole entry): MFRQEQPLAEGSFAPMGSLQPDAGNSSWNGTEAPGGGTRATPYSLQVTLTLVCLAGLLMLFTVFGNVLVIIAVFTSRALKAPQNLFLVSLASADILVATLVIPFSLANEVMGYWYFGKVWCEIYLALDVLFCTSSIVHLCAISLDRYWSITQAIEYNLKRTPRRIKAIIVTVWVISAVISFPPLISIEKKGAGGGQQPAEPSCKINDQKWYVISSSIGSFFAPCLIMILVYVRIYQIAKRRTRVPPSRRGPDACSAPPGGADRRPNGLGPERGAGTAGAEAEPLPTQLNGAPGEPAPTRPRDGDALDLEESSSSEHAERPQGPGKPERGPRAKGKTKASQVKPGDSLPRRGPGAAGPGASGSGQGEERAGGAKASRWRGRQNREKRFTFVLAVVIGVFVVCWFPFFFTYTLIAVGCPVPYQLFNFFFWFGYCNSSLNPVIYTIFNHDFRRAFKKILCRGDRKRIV
As to the kind of experiment: Binding affinity against alpha-2 adrenergic receptor in rat brain membrane using […] as a selective ligand. It is filed as cell membranes. In outline:
(§2)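 Alpha2-adrenergic sites in rat brain were labelled with [3H]clonidine for radioligand binding.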

Assay [4] concerns the target T4, D(2) dopamine receptor (Rattus norvegicus, UniProt P61169). As to the kind of experiment: Binding affinity against Dopamine receptor D2 in rat brain membrane using [3H]domperidone as radioligand.
The target of assay [5] is T5, 5-hydroxytryptamine receptor 1A (Rattus norvegicus, UniProt P19327).
T5 sequence (P19327 whole entry): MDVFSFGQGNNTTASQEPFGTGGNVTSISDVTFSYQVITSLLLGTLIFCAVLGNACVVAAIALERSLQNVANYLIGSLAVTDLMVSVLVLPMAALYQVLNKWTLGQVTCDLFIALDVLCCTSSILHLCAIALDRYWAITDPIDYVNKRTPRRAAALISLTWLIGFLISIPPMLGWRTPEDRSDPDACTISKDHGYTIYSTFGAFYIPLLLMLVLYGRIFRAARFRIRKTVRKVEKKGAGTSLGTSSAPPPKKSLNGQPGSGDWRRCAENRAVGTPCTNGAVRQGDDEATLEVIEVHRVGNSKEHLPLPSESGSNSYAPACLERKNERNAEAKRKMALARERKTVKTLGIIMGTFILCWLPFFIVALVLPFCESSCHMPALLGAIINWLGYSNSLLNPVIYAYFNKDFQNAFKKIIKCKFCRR
As to the kind of experiment: Binding affinity towards 5-hydroxytryptamine 1A receptor in rat frontal cortex using [3H]8-OH-DPAT as a radioligand. It is filed as tissue-based.

For assay [6], the target named is T6, Adrenergic receptor alpha-1 (Rattus norvegicus, UniProt P15823+P23944+P43140).
T6 sequence (P15823 whole entry): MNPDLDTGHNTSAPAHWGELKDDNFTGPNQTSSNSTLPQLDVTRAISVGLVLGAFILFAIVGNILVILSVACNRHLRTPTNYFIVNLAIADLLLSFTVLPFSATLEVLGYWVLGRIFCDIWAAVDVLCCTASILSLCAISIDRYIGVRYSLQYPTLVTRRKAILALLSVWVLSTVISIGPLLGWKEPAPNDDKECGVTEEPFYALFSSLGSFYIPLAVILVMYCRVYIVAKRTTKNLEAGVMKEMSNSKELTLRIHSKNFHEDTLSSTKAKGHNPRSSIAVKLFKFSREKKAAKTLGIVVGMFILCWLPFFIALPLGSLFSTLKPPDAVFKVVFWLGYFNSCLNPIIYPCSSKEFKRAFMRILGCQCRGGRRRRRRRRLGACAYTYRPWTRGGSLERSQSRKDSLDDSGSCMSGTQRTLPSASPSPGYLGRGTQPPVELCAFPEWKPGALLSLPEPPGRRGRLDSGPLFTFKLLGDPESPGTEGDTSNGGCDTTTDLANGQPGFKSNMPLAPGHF
T6 sequence (P23944 whole entry): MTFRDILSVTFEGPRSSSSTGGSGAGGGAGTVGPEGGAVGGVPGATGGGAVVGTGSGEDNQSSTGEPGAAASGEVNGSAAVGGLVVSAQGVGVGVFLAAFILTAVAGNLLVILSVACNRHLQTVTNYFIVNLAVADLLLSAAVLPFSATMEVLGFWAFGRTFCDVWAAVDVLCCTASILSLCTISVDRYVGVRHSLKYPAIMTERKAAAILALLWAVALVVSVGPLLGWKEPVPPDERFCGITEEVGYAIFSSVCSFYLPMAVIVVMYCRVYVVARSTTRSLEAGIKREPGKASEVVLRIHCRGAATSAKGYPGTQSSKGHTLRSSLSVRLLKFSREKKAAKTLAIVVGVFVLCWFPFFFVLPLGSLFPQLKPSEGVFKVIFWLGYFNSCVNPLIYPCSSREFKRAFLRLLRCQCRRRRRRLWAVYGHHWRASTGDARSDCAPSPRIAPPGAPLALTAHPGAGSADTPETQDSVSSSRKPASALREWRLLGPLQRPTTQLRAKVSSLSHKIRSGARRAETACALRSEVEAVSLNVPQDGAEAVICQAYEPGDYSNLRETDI
T6 sequence (P43140 whole entry): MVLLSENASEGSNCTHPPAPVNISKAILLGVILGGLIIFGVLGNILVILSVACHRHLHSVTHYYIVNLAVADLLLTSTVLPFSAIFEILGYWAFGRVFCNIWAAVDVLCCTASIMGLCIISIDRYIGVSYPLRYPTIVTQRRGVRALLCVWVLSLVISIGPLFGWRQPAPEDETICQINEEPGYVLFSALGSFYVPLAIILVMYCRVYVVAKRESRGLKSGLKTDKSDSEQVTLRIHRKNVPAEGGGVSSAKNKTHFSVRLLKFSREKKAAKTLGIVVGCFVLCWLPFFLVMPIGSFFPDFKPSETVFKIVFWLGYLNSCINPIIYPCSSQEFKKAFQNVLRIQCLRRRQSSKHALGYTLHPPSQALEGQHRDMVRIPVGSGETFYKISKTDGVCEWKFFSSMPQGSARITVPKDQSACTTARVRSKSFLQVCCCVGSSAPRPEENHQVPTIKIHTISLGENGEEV
As to the kind of experiment: Binding affinity against alpha-1 adrenergic receptor in rat brain membrane using […] as a selective ligand. It counts as cell membranes. In outline:
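Alpha1-adrenergic binding in rat brain, using [3H]prazosin as the radioligand.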

The target of assay [7] is T5, 5-hydroxytryptamine receptor 1A. As to the kind of experiment: Binding affinity towards 5-hydroxytryptamine 1A receptor in rat brain membrane using [3H]8-OH-DPAT as a selective ligand. It counts as cell membranes.
In assay [8] the target is T3, Adrenergic receptor alpha-2. As to the kind of experiment: Binding affinity against alpha-2 adrenergic receptor in rat brain membrane using […]. It counts as cell membranes. In outline: as §2
The target in assay [9] is T4, D(2) dopamine receptor. As to the kind of experiment: Binding affinity against Dopamine receptor D2 in rat brain membrane using [3H]-8-OH-DPAT as a selective ligand. It counts as cell membranes. To be noted: in the assay text read “[3H]domperidone as radioligand” for “[3H]-8-OH-DPAT as a selective ligand”. In outline:
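D2 receptor binding in rat brain, using [3H]domperidone as the radioligand.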

Assay [10] addresses T1, Serotonin 2 (5-HT2) receptor. As to the kind of experiment: (§3) Binding affinity towards 5-hydroxytryptamine 2 receptor in rat frontal cortex using [3H]ketanserin as radioligand.
In assay [11] the target is T2, 5-hydroxytryptamine receptor 1B. As to the kind of experiment: Binding affinity against 5-HT1B receptor in rat frontal cortex using [3H]-5-HT in presence of 0.1 uM […]. It is filed as tissue-based.
The target of assay [12] is T1, Serotonin 2 (5-HT2) receptor. The assay is described as §3. It is filed as tissue-based. In outline: as §1
The target in assay [13] is T2, 5-hydroxytryptamine receptor 1B. As to the kind of experiment: Binding affinity towards 5-HT1B receptor in rat brain membrane using [3H]8-OH-DPAT as a selective ligand. It counts as cell membranes.

The term IC50 denotes the concentration that inhibits the measured activity by half.

The structures appear in SMILES notation.

T4 sequence (P61169 whole entry): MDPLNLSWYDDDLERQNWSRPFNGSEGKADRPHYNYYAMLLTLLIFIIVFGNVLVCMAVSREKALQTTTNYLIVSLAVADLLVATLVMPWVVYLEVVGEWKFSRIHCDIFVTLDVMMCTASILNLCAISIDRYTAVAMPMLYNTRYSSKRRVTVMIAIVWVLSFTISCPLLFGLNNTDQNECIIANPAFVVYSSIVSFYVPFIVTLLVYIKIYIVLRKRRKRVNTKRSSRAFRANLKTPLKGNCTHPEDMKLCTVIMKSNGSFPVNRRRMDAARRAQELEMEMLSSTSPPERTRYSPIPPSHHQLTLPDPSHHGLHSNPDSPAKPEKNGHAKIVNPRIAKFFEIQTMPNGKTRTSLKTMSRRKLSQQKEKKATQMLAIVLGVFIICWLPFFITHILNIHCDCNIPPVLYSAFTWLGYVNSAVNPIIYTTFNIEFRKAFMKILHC

Take `O=C1CC2(CCCC2)CC(=O)N1CCCCNCC1COc2c(ccc3ccccc23)O1` (stereo unspecified): the “Log IC50” value is recorded as -5.9 in [1], below -5 in assay [3] and -5.2 in assay [6]. The IC50 in [2] was 3160 nM; at D(2) dopamine receptor [4], 316 nM; in assay [5], 794 nM.

In assay [7], `O=C1CC2(CCCC2)CC(=O)N1CCCCNCC1COc2cc3ccccc3cc2O1` (stereo unspecified) gave an IC50 of 316 nM. The “Log IC50” value in assay [6] was -5.3.

Regarding `O=C1CC2(CCCC2)CC(=O)N1CCCCNC[C@@H]1COc2ccccc2O1`, the “Log IC50” value is on record as -6.1 in assay [1], -7.2 in [6] and -6.2 in assay [8]. Besides, the values for the IC50 (in assay [2]; in [7]; on D(2) dopamine receptor [9]) were 5010 nM, 20 nM and 2510 nM, respectively.

As to `O=C1CC2(CCCC2)CC(=O)N1CCCCNC[C@H]1COc2ccccc2O1`, the results for the “Log IC50” value in [1], in [3] and in [6] were -6.7, -6.3 and -8, respectively. The IC50 in [2] was 794 nM; in [5], 0.631 nM; at D(2) dopamine receptor [9] it was 79.4 nM.

In the case of `O=C1CC2(CCCC2)CC(=O)N1CCCCNCC1COc2ccccc2O1` (stereo unspecified), the entries for the “Log IC50” value in [1], in assay [3] and in assay [6] were -6.2, -6.4 and -7.8, respectively. Also, the IC50 in assay [2] is 631 nM; in assay [5] it was 0.794 nM; on D(2) dopamine receptor [9] it was 158 nM.

As for `O=C1CC2(CCCC2)CC(=O)N1CCCCNCC1COc2ccc3ccccc3c2O1` (stereo unspecified), the “Log IC50” value is -6.8 in assay [1], below -5 in [3] and -6.1 in assay [6]. Besides, the IC50 in assay [2] is 398 nM; in [5], 5.01 nM; at D(2) dopamine receptor [9], 158 nM.

Turning to `CSc1ccc2c(c1)[C@H](N1CCN(C)CC1)Cc1ccccc1S2`, the IC50 was 851 nM in assay [7] and 3240 nM in assay [11]. Besides, in [10], the “Log IC50” value is -8.25.

As for `CSc1ccc2c(c1)[C@@H](N1CCN(C)CC1)Cc1ccccc1S2`, the figures for the IC50 in assay [5] and in [13] were 95.5 nM and 182 nM, respectively. Also, in assay [12], the “Log IC50” value is listed as -8.2.

Take `CCCN(CCC)C1CCc2cccc(O)c2C1` (stereo unspecified) [8-OH-DPAT]: the “Log IC50” value in [10] is given as -5.

With `O=C(CCCN1CCC2(CC1)C(=O)NCN2c1ccccc1)c1ccc(F)cc1` [SPIPERONE], the IC50 was 123 nM in [7] and 1000 nM in assay [11].
